Assay [1] deals with P388. As to the kind of experiment: Change in tumor cell population in ip implanted P388 Leukemia in mice after administration of compound at 50 mg/kg; toxic. In kind it is functional, organism-based. Further details: dose 50 mg/kg. The following applies: Mus musculus. A digest of the protocol:
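P388 leukemia: ascitic fluid with ca. 5.2×10^6 cells inoculated ip into Portage-CD₂F₁ female mice. Drug given ip on days 1-5, starting 24 h after inoculation, dosed by average body weight. Vehicle was saline plus Tween 80, as a solution or suspension. KE = net log change in viable tumor cells from start to end of treatment.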

The subject of assay [2] is P388. As to the kind of experiment: Change in tumor cell population in ip implanted P388 Leukemia in mice after administration of compound at 25 mg/kg. It counts as functional, Mus musculus. The following applies: route intraperitoneal. A digest of the protocol: (§1)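 Female Portage-CD2F1 mice were inoculated ip with ascitic fluid holding ca. 5.2×10^6 P388 cells. Dosing was ip on days 1-5, starting 24 h after inoculation, by average body weight, as a solution or suspension in saline plus Tween 80. KE is the net log change in viable tumor cell population from start to end of the treatment period.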

The nature of assay [3]: Percent increase in life span of dying mice tested in vivo at 50 mg/kg against ip implanted LOX amelanotic melanoma in mice (60-day survivors). It counts as functional. The following applies: Mus musculus, 1440 h, route intraperitoneal. A digest of the protocol:
(§2)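 Female CD2F1 mice implanted ip with ascitic fluid carrying ca. 1.7×10^6 LOX amelanotic melanoma cells. Drug given ip on days 1, 5 and 9, starting 24 h after implant, dosed by exact body weight; solutions or suspensions made fresh daily. %ILS is from the median day of death of dying mice versus controls, excluding 60-day survivors.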

Assay [4] relates to HT-29. Briefly: Concentration required to inhibit tumor growth in HT29, human colon adenocarcinoma cell line. In kind it is functional, cell-based. The procedure, abridged:
(§3)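 Cells grown in RPMI 1640 with 5% fetal calf serum, 5% NuSerum IV and 20 mM HEPES, seeded and allowed to adhere overnight. Compound dissolved in RPMI-1640 plus HEPES and tested over a 5 log range (10 concentrations) for 72 h. Read-out by sulforhodamine B assay. Median-effect dose derived by nonlinear regression of the concentration-effect curve.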

Assay [5] in a line: Change in tumor cell population in ip implanted LOX amelanotic melanoma in mice after administration of compound at 50 mg/kg. It counts as functional, Mus musculus. The following applies: route intraperitoneal. The procedure, abridged: (§4)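 Female CD2F1 mice were implanted ip with ascitic fluid holding ca. 1.7×10^6 LOX cells. Dosing was ip on days 1, 5 and 9, starting 24 h after implantation, by exact body weight, as a solution or suspension in saline plus Tween 80, freshly prepared daily. KE is the net log change in viable tumor cells from start to end of treatment. Bracketed KE assumes Poisson survival, with 60-day survivors tumor-free.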

Assay [6] can be described thus: Concentration required to inhibit tumor growth in PSN-1, human pancreatic carcinoma cell line. In kind it is functional. A digest of the protocol: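 PSN-1 pancreatic carcinoma cells exposed to compound dissolved in RPMI-1640 plus HEPES at its maximum soluble concentration for 72 h. Read-out by sulforhodamine B colorimetric assay.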
Assay [7] relates to P388. As to the kind of experiment: Percent increase in life span of dying mice tested in vivo at 50 mg/kg against ip implanted P388 Leukemia in mice. It counts as functional. The settings on record: Mus musculus, route intraperitoneal. A digest of the protocol:
(§5)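 Portage-CD2F1 female mice inoculated ip with ascitic fluid carrying ca. 5.2×10^6 P388 leukemia cells. Drug given ip daily on days 1-5, starting 24 h after inoculation, dosed by average body weight. %ILS is from the median day of death of dying mice versus controls.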

For assay [8], the system named is LOX amelanotic melanoma (human). As to the kind of experiment: Percent increase in life span of dying mice tested in vivo at 25 mg/kg against ip implanted LOX amelanotic melanoma in mice (60-day survivors). The following applies: Mus musculus, 1440 h.
Assay [9] has as its system P388. As to the kind of experiment: Change in tumor cell population in ip implanted P388 Leukemia in mice after administration of compound at 100 mg/kg; toxic. It counts as functional, organism-based. Further details: dose 100 mg/kg. The following applies: Mus musculus. The procedure, abridged:
as §1

In assay [10] the test system is P388. As to the kind of experiment: Percent increase in life span of dying mice tested in vivo at 100 mg/kg against ip implanted P388 Leukemia in mice. It counts as functional. The settings on record: Mus musculus, route intraperitoneal. The procedure, abridged: as §5
The nature of assay [11]: Concentration required to inhibit tumor growth in […], human breast adenocarcinoma cell line. In kind it is functional. A digest of the protocol:
as §3

For assay [12], the system named is P388. Briefly: Change in tumor cell population in ip implanted P388 Leukemia in mice after administration of compound at 12.5 mg/kg. In kind it is functional, Mus musculus. The settings on record: route intraperitoneal. The procedure, abridged:
as §1

A short description of assay [13]: Percent increase in life span of dying mice tested in vivo at 200 mg/kg against ip implanted LOX amelanotic melanoma in mice (60-day survivors). The following applies: Mus musculus, 1440 h, route intraperitoneal. It counts as functional. The procedure, abridged: as §2
For assay [14], the system named is A549. As to the kind of experiment: Concentration required to inhibit tumor growth in A549, human lung carcinoma (NSCLC) cell line. It counts as functional, cell-based. A digest of the protocol: as §3
For assay [15], the system named is Mus musculus. As to the kind of experiment: Change in tumor cell population in ip implanted LOX amelanotic melanoma in mice after administration of compound at 200 mg/kg; toxic. In kind it is functional, organism-based. The arrangement: dose 200 mg/kg. The procedure, abridged:
as §4

A short description of assay [16]: Change in tumor cell population in ip implanted LOX amelanotic melanoma in mice after administration of compound at 100 mg/kg. It counts as functional, Mus musculus. The settings on record: route intraperitoneal. The procedure, abridged: as §4
Assay [17] relates to P388. Briefly: Percent increase in life span of dying mice tested in vivo at 25 mg/kg against ip implanted P388 Leukemia in mice. In kind it is functional. The following applies: Mus musculus, route intraperitoneal. A digest of the protocol: as §5
Assay [18] concerns L1210 (Mus musculus). Briefly: Concentration required to inhibit tumor growth in L1210, murine lymphocytic leukemia cell line.
Assay [19] relates to P388. Briefly: Percent increase in life span of dying mice tested in vivo at 12.5 mg/kg against ip implanted P388 Leukemia in mice. In kind it is functional. The settings on record: Mus musculus, route intraperitoneal. The procedure, abridged:
as §5

For assay [20], the system named is LOX amelanotic melanoma (human). As to the kind of experiment: Change in tumor cell population in ip implanted LOX amelanotic melanoma in mice after administration of compound at 25 mg/kg. The following applies: route intraperitoneal.
The nature of assay [21]: Percent increase in life span of dying mice tested in vivo at 100 mg/kg against ip implanted LOX amelanotic melanoma in mice (60-day survivors). In kind it is functional. The settings on record: Mus musculus, 1440 h, route intraperitoneal. A digest of the protocol: as §2

Structures are written as SMILES.

On to `CNC(=O)OCc1nc(SC)n(C)c1COC(=O)NC`, for which the KE result is “Toxic” in assay [1]; -4.1 in assay [2]; -2.9 in [5]; “Toxic” in assay [9]; -1.5 in [12]; “Toxic” in assay [15]. For the same compound, the KE in assay [16] was -4; in assay [20] it was 0.3. The figures for the ILS at 50 mg/kg in [3] and in [7] were 117% and 17%, respectively. The IC50 in [4] (Homo sapiens, HT-29) worked out at 162 µM; in assay [4] (ht-29) it was 108 µM; in assay [6], 110 µM; in assay [11], 347 µM; in assay [14] it was 218 µM; in assay [18] it was 4.3 µM. For the same compound, the ILS at 25 mg/kg is 34% in [8] and 96% in assay [17]. Moreover, the ILS at 100 mg/kg in [10] was -34%; in assay [21] it was 143%. Moreover, the ILS at 200 mg/kg in assay [13] was -24%. The ILS at 12.5 mg/kg in [19] came to 59%.

The term IC50 denotes the midpoint of a concentration-inhibition curve.

(Values after ChEMBL document CHEMBL1126902, “Synthesis, chemical reactivity, and antitumor evaluation of congeners of carmethizole hydrochloride, an experimental "acylated vinylogous carbinolamine" tumor inhibitor” (J Med Chem, 1993).)
